Where “and” joins values, the source holds several entries; their conditions need not be identical. Equal values may be shown once.
Test system: HEK-293T
Assay: Multiplex assay against HEK293T;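 on Population Tubulin-Different-Phenotype (%): share of the cells with healthy nuclei that show this phenotype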
Assay type: toxicity, cell-based
Settings: human
Procedure, shortened: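 Values for tubulin, mitochondrial-mass and membrane-permeability phenotypes are per cents of cells with healthy nuclei. These cells were identified by CellPathfinder machine-learning gating of live cells that had been stained at seeding with Hoechst33342, BioTracker Green Microtubule Cytoskeleton Dye, MitoTracker Red and Annexin V Alexa Fluor 680 and imaged on a CQ1 microscope at 37°C and 5% CO2 after compound addition. The gating first set Hoechst high-intensity objects apart from normal cells, then split normal cells into healthy, pyknosed or fragmented nuclei, and pyknosed cells into mitotic or apoptotic.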

[1] = 12 h, 1 µM, compound concentration 1 uM, replicate 1
[2] = 12 h, 1 µM, compound concentration 1 uM, replicate 2
[3] = 12 h, 10 µM, compound concentration 10 uM, replicate 1
[4] = 12 h, 10 µM, compound concentration 10 uM, replicate 2
[5] = 24 h, 1 µM, compound concentration 1 uM, replicate 1
[6] = 24 h, 1 µM, compound concentration 1 uM, replicate 2
[7] = 24 h, 10 µM, compound concentration 10 uM, replicate 1
[8] = 24 h, 10 µM, compound concentration 10 uM, replicate 2
[9] = 48 h, 1 µM, compound concentration 1 uM, replicate 1
[10] = 48 h, 1 µM, compound concentration 1 uM, replicate 2
[11] = 48 h, 10 µM, compound concentration 10 uM, replicate 1
[12] = 48 h, 10 µM, compound concentration 10 uM, replicate 2

CCc1nn(CCCN2CCN(c3cccc(Cl)c3)CC2)c(=O)n1CCOc1ccccc1.Cl [NEFAZODONE HYDROCHLORIDE]
Population Apoptotic (%) [1]: 47%
Population Fragmented Nuclei (%) [1]: 7%
Population Healthy Nuclei (%) [1]: 45%
Population Hoechst High Intensity Objects (%) [1]: 10%
Population Membrane Permeable-Phenotype (%) [1]: 7%
Population Mitochondria Different-Phenotype (%) [1]: 88%
Population Mitotic Cells (%) [1]: 52%
Population Normal (%) [1]: 89%
Population Pyknosed Nuclei (%) [1]: 46%
Population Tubulin-Different-Phenotype (%) [1]: 72%
Population Apoptotic (%) [2]: 9%
Population Fragmented Nuclei (%) [2]: 5%
Population Healthy Nuclei (%) [2]: 34%
Population Hoechst High Intensity Objects (%) [2]: 3%
Population Membrane Permeable-Phenotype (%) [2]: 9%
Population Mitochondria Different-Phenotype (%) [2]: 54%
Population Mitotic Cells (%) [2]: 90%
Population Normal (%) [2]: 96%
Population Pyknosed Nuclei (%) [2]: 59%
Population Tubulin-Different-Phenotype (%) [2]: 49%
Population Apoptotic (%) [3]: 90%
Population Fragmented Nuclei (%) [3]: 29%
Population Hoechst High Intensity Objects (%) [3]: 21%
Population Mitochondria Different-Phenotype (%) [3]: 81%
Population Mitotic Cells (%) [3]: 9%
Population Normal (%) [3]: 78%
Population Pyknosed Nuclei (%) [3]: 53%
Population Tubulin-Different-Phenotype (%) [3]: 81%
Population Apoptotic (%) [4]: 83%
Population Fragmented Nuclei (%) [4]: 3%
Population Healthy Nuclei (%) [4]: 17%
Population Hoechst High Intensity Objects (%) [4]: 13%
Population Membrane Permeable-Phenotype (%) [4]: 0%
Population Mitochondria Different-Phenotype (%) [4]: 100%
Population Mitotic Cells (%) [4]: 16%
Population Normal (%) [4]: 86%
Population Pyknosed Nuclei (%) [4]: 78%
Population Tubulin-Different-Phenotype (%) [4]: 100%
Population Apoptotic (%) [5]: 50%
Population Fragmented Nuclei (%) [5]: 8%
Population Healthy Nuclei (%) [5]: 57%
Population Hoechst High Intensity Objects (%) [5]: 6%
Population Membrane Permeable-Phenotype (%) [5]: 3%
Population Mitochondria Different-Phenotype (%) [5]: 89%
Population Mitotic Cells (%) [5]: 50%
Population Normal (%) [5]: 93%
Population Pyknosed Nuclei (%) [5]: 34%
Population Tubulin-Different-Phenotype (%) [5]: 67%
Population Apoptotic (%) [6]: 23%
Population Fragmented Nuclei (%) [6]: 4%
Population Healthy Nuclei (%) [6]: 47%
Population Hoechst High Intensity Objects (%) [6]: 4%
Population Membrane Permeable-Phenotype (%) [6]: 8%
Population Mitochondria Different-Phenotype (%) [6]: 52%
Population Mitotic Cells (%) [6]: 76%
Population Normal (%) [6]: 95%
Population Pyknosed Nuclei (%) [6]: 47%
Population Tubulin-Different-Phenotype (%) [6]: 64%
Population Apoptotic (%) [7]: 90%
Population Fragmented Nuclei (%) [7]: 25%
Population Healthy Nuclei (%) [7]: 21%
Population Hoechst High Intensity Objects (%) [7]: 24%
Population Mitotic Cells (%) [7]: 9%
Population Normal (%) [7]: 75%
Population Pyknosed Nuclei (%) [7]: 52%
Population Apoptotic (%) [8]: 97%
Population Fragmented Nuclei (%) [8]: 6%
Population Healthy Nuclei (%) [8]: 19%
Population Hoechst High Intensity Objects (%) [8]: 10%
Population Membrane Permeable-Phenotype (%) [8]: 0%
Population Mitochondria Different-Phenotype (%) [8]: 100%
Population Mitotic Cells (%) [8]: 2%
Population Normal (%) [8]: 89%
Population Pyknosed Nuclei (%) [8]: 73%
Population Tubulin-Different-Phenotype (%) [8]: 100%
Population Apoptotic (%) [9]: 31%
Population Fragmented Nuclei (%) [9]: 7%
Population Healthy Nuclei (%) [9]: 77%
Population Hoechst High Intensity Objects (%) [9]: 5%
Population Membrane Permeable-Phenotype (%) [9]: 2%
Population Mitochondria Different-Phenotype (%) [9]: 49%
Population Mitotic Cells (%) [9]: 68%
Population Normal (%) [9]: 94%
Population Pyknosed Nuclei (%) [9]: 14%
Population Tubulin-Different-Phenotype (%) [9]: 44%
Population Apoptotic (%) [10]: 17%
Population Fragmented Nuclei (%) [10]: 4%
Population Healthy Nuclei (%) [10]: 72%
Population Hoechst High Intensity Objects (%) [10]: 1%
Population Membrane Permeable-Phenotype (%) [10]: 6%
Population Mitochondria Different-Phenotype (%) [10]: 27%
Population Mitotic Cells (%) [10]: 82%
Population Normal (%) [10]: 98%
Population Pyknosed Nuclei (%) [10]: 22%
Population Tubulin-Different-Phenotype (%) [10]: 49%
Population Apoptotic (%) [11]: 90%
Population Fragmented Nuclei (%) [11]: 21%
Population Healthy Nuclei (%) [11]: 33%
Population Hoechst High Intensity Objects (%) [11]: 15%
Population Membrane Permeable-Phenotype (%) [11]: 1%
Population Mitochondria Different-Phenotype (%) [11]: 98%
Population Mitotic Cells (%) [11]: 9%
Population Normal (%) [11]: 84%
Population Pyknosed Nuclei (%) [11]: 44%
Population Tubulin-Different-Phenotype (%) [11]: 94%
Population Apoptotic (%) [12]: 95%
Population Fragmented Nuclei (%) [12]: 6%
Population Healthy Nuclei (%) [12]: 27%
Population Hoechst High Intensity Objects (%) [12]: 12%
Population Membrane Permeable-Phenotype (%) [12]: 0%
Population Mitochondria Different-Phenotype (%) [12]: 100%
Population Mitotic Cells (%) [12]: 4%
Population Normal (%) [12]: 87%
Population Pyknosed Nuclei (%) [12]: 65%
Population Tubulin-Different-Phenotype (%) [12]: 100%

C[C@]1(O)C[C@@H](c2nc(-c3ccc4ccc(-c5ccccc5)nc4c3)c3c(N)nccn32)C1 [LINSITINIB]
Population Apoptotic (%) [1]: 31% and 29%
Population Fragmented Nuclei (%) [1]: 19% and 26%
Population Healthy Nuclei (%) [1]: 45% and 44%
Population Hoechst High Intensity Objects (%) [1]: 33% and 19%
Population Membrane Permeable-Phenotype (%) [1]: 11% and 4%
Population Mitochondria Different-Phenotype (%) [1]: 17% and 6%
Population Mitotic Cells (%) [1]: 68% and 70%
Population Normal (%) [1]: 66% and 80%
Population Pyknosed Nuclei (%) [1]: 35% and 28%
Total Cell Count [1]: 588 and 493
Population Apoptotic (%) [2]: 18% and 11%
Population Fragmented Nuclei (%) [2]: 4% and 8%
Population Healthy Nuclei (%) [2]: 83% and 86%
Population Hoechst High Intensity Objects (%) [2]: 14% and 5%
Population Membrane Permeable-Phenotype (%) [2]: 5% and 1%
Population Mitotic Cells (%) [2]: 81% and 88%
Population Normal (%) [2]: 85% and 94%
Population Pyknosed Nuclei (%) [2]: 11% and 4%
Total Cell Count [2]: 891 and 1486
Population Apoptotic (%) [5]: 31% and 26%
Population Fragmented Nuclei (%) [5]: 22% and 26%
Population Healthy Nuclei (%) [5]: 53% and 56%
Population Hoechst High Intensity Objects (%) [5]: 27% and 13%
Population Membrane Permeable-Phenotype (%) [5]: 7% and 5%
Population Mitochondria Different-Phenotype (%) [5]: 29% and 10%
Population Mitotic Cells (%) [5]: 68% and 73%
Population Normal (%) [5]: 72% and 86%
Population Pyknosed Nuclei (%) [5]: 23% and 16%
Total Cell Count [5]: 525 and 479
Population Fragmented Nuclei (%) [6]: 10%
Population Healthy Nuclei (%) [6]: 82% and 71%
Population Hoechst High Intensity Objects (%) [6]: 18% and 6%
Population Membrane Permeable-Phenotype (%) [6]: 8% and 4%
Population Mitotic Cells (%) [6]: 80% and 93%
Population Normal (%) [6]: 81% and 93%
Population Pyknosed Nuclei (%) [6]: 6% and 2%
Total Cell Count [6]: 1000 and 2217
